Reference: ChEMBL document CHEMBL2384977, “Synthesis and biological evaluation of novel styryl benzimidazole derivatives as probes for imaging of neurofibrillary tangles in Alzheimer's disease” (Bioorg Med Chem, 2013)

Legend:
Brain = experiment: Ratio of drug level in ddY mouse brain at 13.2 to 20.6 kBq, iv measured at 2 mins to drug level in ddY mouse brain at 13.2 to 20.6 kBq, iv measured at 60 mins; format: ADME, organism-based; conditions: in vivo
In short: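 Tail-vein injection of the 125I tracer (13.2–20.6 kBq, saline with ethanol) into male 5-week-old ddY mice. The ratio is brain uptake (%ID/g) at 2 min divided by brain uptake at 60 min, from groups of 5 animals.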

[1] = target: Amyloid-beta precursor protein (Homo sapiens, UniProt P05067); experiment: Binding affinity to amyloid beta (1 to 42) (unknown origin) aggregates assessed as apparent dissociation constant after 30 mins by fluorescence spectroscopic analysis; conditions: read-out: Kd(app)
In short: (§1)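 Tau: human 441-aa tau expressed in E. coli, aggregated at 1 mg/mL in MES buffer pH 6.8 with 0.1 mg/mL heparin, 37 °C for 3 days with shaking. Abeta1-42 aggregated at 0.25 mg/mL in PBS pH 7.4, 37 °C for 42 h with shaking. Aggregates at final 10 µg/mL were incubated with ligand (final 0.02–10 µM) for 30 min at room temperature. Apparent Kd was taken from fluorescence saturation curves at ex 440 nm, em 510 nm (tau) or em 480 nm (Abeta). Mean ± SEM of six independent experiments.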

[2] = target: Microtubule-associated protein tau (Homo sapiens, UniProt P10636); experiment: Binding affinity to recombinant human tau (441 amino acid residues) aggregates expressed in Escherichia coli assessed as apparent dissociation constant after 30 mins by fluorescence spectroscopic analysis; conditions: read-out: Kd(app); in short: as §1
Homo sapiens = species: Homo sapiens; experiment: Selectivity ratio of Kd(app) for amyloid beta (1 to 42) (unknown origin) aggregates to Kd(app) for recombinant human tau (441 amino acid residues) aggregates
In short: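 Human 441-aa tau, expressed in E. coli, was aggregated at 1 mg/mL (MES pH 6.8, 0.1 mg/mL heparin, 37 °C, 3 days, shaking). Aβ1–42 was aggregated at 0.25 mg/mL (PBS pH 7.4, 37 °C, 42 h). Aggregates were incubated 30 min at room temperature with ligand, and fluorescence read at ex 440 nm, em 510 nm (tau) or 480 nm (Aβ). Apparent Kd came from saturation curves over six independent experiments, and the ratio is Kd(Aβ)/Kd(tau).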

Chain of Microtubule-associated protein tau (P10636 whole entry): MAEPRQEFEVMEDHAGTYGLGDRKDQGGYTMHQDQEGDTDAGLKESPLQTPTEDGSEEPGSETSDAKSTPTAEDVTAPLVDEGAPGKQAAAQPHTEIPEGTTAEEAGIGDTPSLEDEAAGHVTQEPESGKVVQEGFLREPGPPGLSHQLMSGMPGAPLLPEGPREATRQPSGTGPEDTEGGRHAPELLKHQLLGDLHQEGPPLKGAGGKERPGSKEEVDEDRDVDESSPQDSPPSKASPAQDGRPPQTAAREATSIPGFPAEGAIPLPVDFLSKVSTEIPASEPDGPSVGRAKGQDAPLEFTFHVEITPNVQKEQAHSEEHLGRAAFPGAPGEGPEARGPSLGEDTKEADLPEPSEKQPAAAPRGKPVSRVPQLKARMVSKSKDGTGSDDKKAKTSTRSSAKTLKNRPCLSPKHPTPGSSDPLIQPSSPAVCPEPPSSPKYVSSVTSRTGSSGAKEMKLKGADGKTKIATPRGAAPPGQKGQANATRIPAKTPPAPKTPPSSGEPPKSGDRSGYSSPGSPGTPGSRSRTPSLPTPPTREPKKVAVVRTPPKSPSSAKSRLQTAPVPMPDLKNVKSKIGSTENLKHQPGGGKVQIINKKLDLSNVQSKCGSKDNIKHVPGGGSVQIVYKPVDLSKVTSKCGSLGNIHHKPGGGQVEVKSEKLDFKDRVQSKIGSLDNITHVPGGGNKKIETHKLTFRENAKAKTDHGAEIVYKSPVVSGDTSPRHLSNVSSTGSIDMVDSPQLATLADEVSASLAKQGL
Chain of Amyloid-beta precursor protein (P05067 whole entry): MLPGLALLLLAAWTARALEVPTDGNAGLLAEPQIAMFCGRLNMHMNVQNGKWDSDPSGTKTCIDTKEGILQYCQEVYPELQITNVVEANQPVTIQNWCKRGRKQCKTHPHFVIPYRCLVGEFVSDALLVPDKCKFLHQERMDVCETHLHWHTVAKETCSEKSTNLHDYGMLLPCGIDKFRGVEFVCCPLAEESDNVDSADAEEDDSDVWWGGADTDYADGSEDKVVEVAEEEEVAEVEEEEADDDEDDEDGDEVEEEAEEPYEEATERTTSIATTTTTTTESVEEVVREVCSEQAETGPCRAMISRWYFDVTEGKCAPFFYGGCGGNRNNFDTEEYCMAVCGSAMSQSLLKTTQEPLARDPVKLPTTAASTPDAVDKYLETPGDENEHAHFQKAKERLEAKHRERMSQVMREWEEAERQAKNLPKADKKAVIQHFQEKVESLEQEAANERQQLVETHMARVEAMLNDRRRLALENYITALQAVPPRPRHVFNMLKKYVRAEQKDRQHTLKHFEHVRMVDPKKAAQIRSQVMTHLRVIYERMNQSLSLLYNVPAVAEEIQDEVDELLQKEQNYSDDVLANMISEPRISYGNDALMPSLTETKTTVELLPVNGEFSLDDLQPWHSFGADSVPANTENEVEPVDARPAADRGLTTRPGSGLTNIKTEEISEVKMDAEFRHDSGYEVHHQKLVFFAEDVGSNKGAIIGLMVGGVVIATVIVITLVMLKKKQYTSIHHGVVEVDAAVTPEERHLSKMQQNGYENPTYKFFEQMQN

Row | Ratio (Brain) | Kd [1] [µM] | Kd [2] [µM] | Selectivity ratio (Homo sapiens) | Structure (SMILES)
1 | 0.3 |  |  |  | Nc1ccc(/N=N/c2nc3ccc([125I])cc3s2)cc1
2 |  | 0.9 | 2.36 | 0.38 | Nc1ccc(/C=C/c2nc3ccc(I)cc3[nH]2)cc1
